Consider 15 compounds from ChEMBL document CHEMBL4385599, “Neutral sphingomyelinase 2 inhibitors based on the 4-(1H-imidazol-2-yl)-2,6-dialkoxyphenol scaffold” (Eur J Med Chem, 2019).

A short description of series [1]: Selectivity index, ratio of IC50 for horseradish peroxidase to IC50 for Inhibition of human recombinant nSMase expressed in HEK293 cells. The class given is cell-based.
The target of series [2] is T1, Sphingomyelin phosphodiesterase 3 (Homo sapiens, UniProt Q9NY59).
T1 sequence (Q9NY59 whole entry): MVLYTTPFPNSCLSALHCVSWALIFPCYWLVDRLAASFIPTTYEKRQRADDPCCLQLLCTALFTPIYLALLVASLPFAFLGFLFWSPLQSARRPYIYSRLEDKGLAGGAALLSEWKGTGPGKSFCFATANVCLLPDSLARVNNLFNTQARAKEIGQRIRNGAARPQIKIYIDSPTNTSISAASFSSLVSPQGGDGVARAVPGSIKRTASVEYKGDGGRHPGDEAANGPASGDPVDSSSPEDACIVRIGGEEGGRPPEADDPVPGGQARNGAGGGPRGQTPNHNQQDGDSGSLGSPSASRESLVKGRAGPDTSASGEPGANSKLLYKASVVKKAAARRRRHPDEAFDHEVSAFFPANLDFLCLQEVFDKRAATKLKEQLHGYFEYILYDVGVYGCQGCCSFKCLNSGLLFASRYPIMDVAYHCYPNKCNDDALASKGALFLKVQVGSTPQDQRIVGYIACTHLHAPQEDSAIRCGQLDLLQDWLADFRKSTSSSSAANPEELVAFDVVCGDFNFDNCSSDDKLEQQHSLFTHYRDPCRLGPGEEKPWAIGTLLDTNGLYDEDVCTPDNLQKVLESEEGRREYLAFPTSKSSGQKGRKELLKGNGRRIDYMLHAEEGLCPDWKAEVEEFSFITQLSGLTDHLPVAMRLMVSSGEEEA
Nature of the series: Inhibition of human recombinant nSMase expressed in HEK293 cells using sphingomyelin as substrate by alkaline phosphatase, choline oxidase and horseradish peroxidase dependent H2O2 detection based fluorescence coupled assay. A digest of the protocol: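 Fluorescence-based coupled assay with human recombinant nSMase2, alkaline phosphatase and choline oxidase; IC50 values are mean ± SD of at least three experiments.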

The species entered for series [3] is Homo sapiens. Kind of series: Selectivity index, ratio of IC50 for choline oxidase (unknown origin) to IC50 for Inhibition of human recombinant nSMase expressed in HEK293 cells. The series is classed as cell-based.
Series [4] is described as follows: Metabolic stability in mouse liver microsomes assessed as parent compound remaining at 5 uM in presence of NADPH regenerating system measured after 1 hr by LC/MS/MS method. The class given is ADME, Microsome. In general terms: Liver microsomes are vesicles of endoplasmic reticulum, rich in cytochrome P450 enzymes.
For series [5], the species on record is Homo sapiens. Nature of the series: Selectivity index, ratio of IC50 for alkaline phosphatase (unknown origin) to IC50 for Inhibition of human recombinant nSMase expressed in HEK293 cells. The class given is cell-based.
Series [6] can be described thus: Ratio of drug level in brain to plasma in CD-1 mouse at 10 mg/kg, po measured after 2 hrs by UPLC and LC-MS/MS analysis. The class given is ADME, organism-based. A digest of the protocol: (§1)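 Male CD-1 mice (25–30 g), single oral gavage 10 mg/kg in 5% DMSO, 5% polysorbate 80, 90% saline; 3 mice per time point, sacrificed at 0.5 and 2 h. Cardiac blood into heparin, plasma by centrifugation; brains flash frozen. Acetonitrile extraction with losartan internal standard; quantified by UPLC–LC-MS/MS against calibration curves in naïve plasma/brain matrix.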

The nature of series [7]: Metabolic stability in mouse liver microsomes assessed as parent compound remaining in presence of UDPGA at 5 uM measured after 1 hr by LC/MS/MS method. The class given is ADME, Microsome. A digest of the protocol:
(§2)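 Glucuronidation: compound in 50 mM Tris-HCl pH 7.5 with microsomes 0.5 mg/mL, 8 mM MgCl2, 25 μg/mL alamethicin, preincubated at 37 °C; started with UDPGA 2 mM final, triplicate; 60 min; quenched with cold acetonitrile plus internal standard; parent remaining by LC/MS/MS; cofactor-free controls.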

Series [8] in a line: Metabolic stability in human liver microsomes assessed as parent compound remaining in presence of UDPGA at 5 uM measured after 1 hr by LC/MS/MS method. The class given is ADME, Microsome. A digest of the protocol: as §2
Series [9] is described as follows: Metabolic stability in human liver microsomes assessed as parent compound remaining at 5 uM in presence of NADPH regenerating system measured after 1 hr by LC/MS/MS method. The series is classed as ADME, Microsome.
A short description of series [10]: Ratio of drug level of test compound to drug level of DPTIP in CD-1 mouse plasma at 10 mg/kg, po measured after 2 hrs by UPLC and LC-MS/MS analysis. The class given is ADME, organism-based. Particulars: in vivo. A digest of the protocol:
as §1

Series [11] is described as follows: Ratio of drug level of test compound to drug level of DPTIP in CD-1 mouse plasma at 10 mg/kg, po measured after 0.5 hrs by UPLC and LC-MS/MS analysis. The class given is ADME, organism-based. As to conditions: in vivo. A digest of the protocol: as §1
A short description of series [12]: Drug metabolism in CD-1 mouse assessed as (2S,3S,4S,5R,6S)-6-(4-(4,5-diisopropyl-1H-imidazol-2-yl)-2,6-dimethoxyphenoxy)-3,4,5-trihydroxytetrahydro-2H-pyran-2-carboxylic acid at 10 mg/kg, po measured after 2 hrs by UPLC and LC-MS/MS analysis. The series is classed as ADME, organism-based. As to conditions: in vivo; call rule not given here.
Series [13] can be described thus: Ratio of drug level of test compound to drug level of DPTIP in CD-1 mouse brain at 10 mg/kg, po measured after 2 hrs by UPLC and LC-MS/MS analysis. The class given is ADME, organism-based. Particulars: in vivo. A digest of the protocol: as §1
In series [14] the target is T2, Sphingomyelin phosphodiesterase 3 (Rattus norvegicus, UniProt O35049).
T2 sequence (O35049 whole entry): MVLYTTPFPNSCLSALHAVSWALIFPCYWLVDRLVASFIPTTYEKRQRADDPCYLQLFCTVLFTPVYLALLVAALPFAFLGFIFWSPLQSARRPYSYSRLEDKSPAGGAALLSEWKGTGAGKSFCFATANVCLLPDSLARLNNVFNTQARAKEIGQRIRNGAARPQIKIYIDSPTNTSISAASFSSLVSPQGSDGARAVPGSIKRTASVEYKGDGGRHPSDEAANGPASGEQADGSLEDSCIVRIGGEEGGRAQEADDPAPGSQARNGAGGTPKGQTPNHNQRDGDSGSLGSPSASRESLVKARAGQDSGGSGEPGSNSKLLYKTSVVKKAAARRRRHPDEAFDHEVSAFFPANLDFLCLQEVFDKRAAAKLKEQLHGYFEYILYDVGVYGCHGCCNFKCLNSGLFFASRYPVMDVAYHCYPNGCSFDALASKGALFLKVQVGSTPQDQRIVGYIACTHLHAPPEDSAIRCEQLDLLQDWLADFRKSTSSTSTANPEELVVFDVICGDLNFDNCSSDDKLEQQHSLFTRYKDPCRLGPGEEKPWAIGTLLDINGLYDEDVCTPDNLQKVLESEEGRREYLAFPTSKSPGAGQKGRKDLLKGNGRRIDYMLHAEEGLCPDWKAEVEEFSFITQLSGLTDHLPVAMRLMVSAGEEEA
Nature of the series: Inhibition of rat brain neutral sphingomyelinase pre-incubated for 30 mins before p-nitrophenyl/phosphorylcholine substrate addition by spectrophotometry.

Series [15] in a line: Drug level in CD-1 mouse treated with at 10 mg/kg, po 4-(4,5-Diisopropyl-1H-imidazol-2-yl)-2,6-dimethoxyphenol hydrochloride assessed as compound formation measured after 2 hrs by UPLC and LC-MS/MS analysis. The series is classed as ADME, organism-based. As to conditions: in vivo. A digest of the protocol: as §1

In the case of `CCOc1cc(-c2nc(-c3ccccc3)c(-c3cccs3)[nH]2)cc(OCC)c1O`, the Ratio IC50 in [1], in series [3] and in series [5] was over 5 each time. The IC50 in series [2] worked out at 10 nM. Further, in series [4], the Stability was found to be 35%.
In the case of `COc1cc(-c2nc(-c3cccs3)c(-c3ccccc3)[nH]2)cc(OC)c1O`, in [6], the BPR was 17%. In addition, the Stability worked out at 67% in series [7], 50% in series [8], 95% in [9] and 95% in series [4].
As to `COc1cc(-c2nc(C)c(-c3ccccc3)[nH]2)cc(OC)c1O`, the Ratio IC50 in [1], in [3] and in series [5] was over 5 in each case. Further, the Stability is reported as 95% in series [9] and 82% in [4].
For the compound `COc1cc(-c2nc(-c3ccccc3)c(C(C)C)[nH]2)cc(OC)c1O`, the Ratio IC50 in series [1], in [3] and in series [5] was over 5 each time. The Stability is over 95% in series [9] and 94% in series [4]. In addition, the IC50 in series [2] was 70 nM.
As to `COc1cc(-c2nc(-c3cccs3)c(C)[nH]2)cc(OC)c1O`, the Ratio IC50 in series [1], in series [3] and in [5] was over 5 in each case. The results for the Stability in [9] and in [4] were 73% and 95%, respectively. Also, the IC50 in series [2] worked out at 20 nM.
On to `COc1cc(-c2nc(C(C)C)c(C(C)C)[nH]2)cc(OC)c1O`, for which, in series [6], the BPR came to 9%. Further, the Stability is listed as 14% in [7], 32% in series [8], over 95% in series [9] and 82% in [4]. The figures for the Ratio in [10], in series [11] and in series [13] were 6, 3 and 3, respectively. The Ratio IC50 in series [1], in [3] and in series [5] was over 5 throughout. In addition, the Drug metabolism entry in series [12] is “Metabolite_Detected”. Moreover, in series [2], the IC50 was determined as 90 nM.
`O=C(/C=C\c1ccc(/C=C\C(=O)Nc2ccc(C3=NCCN3)cc2)cc1)Nc1ccc(C2=NCCN2)cc1` came in with an IC50 in series [14] of 1000 nM.
Consider `COc1cc(-c2nc(C(C)C)c(C(C)C)[nH]2)cc(OC)c1O[C@@H]1O[C@H](C(=O)O)[C@@H](O)[C@H](O)[C@H]1O`, for which the Drug uptake result in [15] is given as “Active”.
For `CCc1nc(-c2cc(OC)c(O)c(OC)c2)[nH]c1CC`, the Ratio IC50 in series [1], in [3] and in series [5] was over 5 each time. For the same compound, the Stability in series [9] is over 95%; in series [4], 75%. The IC50 in series [2] worked out at 120 nM.
Take `COc1cc(-c2nc(-c3ccccc3)c(-c3ccccc3)[nH]2)cc(OC)c1O`: the Ratio IC50 in [1], in [3] and in series [5] was over 5 throughout. Moreover, the Stability in series [9] and in series [4] was over 95% in each case.
For `Oc1c(OCC(F)(F)F)cc(-c2nc(-c3ccccc3)c(-c3cccs3)[nH]2)cc1OCC(F)(F)F`, the Ratio IC50 in [1], in [3] and in series [5] was over 5 throughout. Besides, the Stability in series [9] was 94%; in series [4], over 95%. Besides, in series [2], the IC50 stood at 70 nM.
Take `COc1ccc(-c2nc(-c3cc(OC)c(O)c(OC)c3)[nH]c2-c2ccc(OC)cc2)cc1`: the Ratio IC50 in series [1], in series [3] and in series [5] was over 5 each time. Also, the Stability in series [9] was found to be 75%; in series [4] it was 73%.
Regarding `COc1cc(-c2ncc(C)[nH]2)cc(OC)c1O`, the Ratio IC50 in series [1], in series [3] and in series [5] was under 5 in each case. For the same compound, in series [2], the IC50 came out at 220 nM.
As to `CC(C)Oc1cc(-c2nc(-c3ccccc3)c(-c3cccs3)[nH]2)cc(OC(C)C)c1O`, the figures for the Stability in series [7] and in [4] were over 95% and 4%, respectively. In addition, the Ratio IC50 in series [1], in [3] and in series [5] was over 5 each time. The IC50 in series [2] was determined as 40 nM.
Turning to `COc1cc(-c2nc(-c3ccc(C)cc3)c(-c3ccc(C)cc3)[nH]2)cc(OC)c1O`, the Ratio IC50 in series [1], in [3] and in series [5] was over 5 each time. Also, the Stability in [9] and in series [4] was over 95% each time. Moreover, in series [2], the half-maximal inhibitory concentration (IC50) came out at 70 nM.

The term IC50 denotes the midpoint of a concentration-inhibition curve.
